Measured values from different studies.
Lines come from different studies, so protocols differ.
Target: RAC-gamma serine/threonine-protein kinase (AKT3, Homo sapiens, UniProt Q9Y243)

| test | setting | remaining binding [%] | Structure (SMILES) |
| --- | --- | --- | --- |
| binding | 1 µM | 99 | C[C@H]1CCN(c2nccc(-c3cnn4ncccc34)n2)C1 |
| binding, competition with immobilised ligand | 1 µM | 100 | O=C(c1ccc(Nc2ncc(Cl)c(-c3ccc(Cl)s3)n2)cc1)N1CCC(N2CCCC2)CC1 |
| binding, competition with immobilised ligand | 1 µM | 100 | O=C(Nc1c[nH]nc1C(=O)NC1CCNCC1)c1cc(F)cc(F)c1 |
| binding | 1 µM | 100 | CN(C)c1nccc(-c2cnn3ncccc23)n1 |
| cell-free assay, competition with immobilised ligand | 1 µM | 100 | O=C(O)[C@@H]1[C@@H](Cn2nnc3ccccc3c2=O)CC[C@H]1C(=O)c1ccc(OCCC2CCOCC2)cc1 |
| binding, competition with immobilised ligand | 0.1 µM | 62 | C[C@@H](c1ccc(-n2cnc3c(N)ncnc32)cc1)N1CCc2nn(C)c(Cc3ccccc3)c2C1=O |
| binding, competition with immobilised ligand | 1 µM | 100 | COc1cnc(Nc2cccc(S(N)(=O)=O)c2)nc1N1CCN(c2ccccc2)CC1 |
| cell-free assay, competition with immobilised ligand | 1 µM | 100 | O=C1NC(c2ccccn2)Sc2ccccc21 (stereo not drawn) |
| binding, competition with immobilised ligand | 10 µM | 69 | c1cncc(-c2cccc(Nc3nccc(NC4CCCCC4)n3)c2)c1 |
| binding | 1 µM | 83 | CN(CCCC(F)(F)F)c1nccc(-c2cnn3ncccc23)n1 |
| cell-free assay, competition with immobilised ligand | 5 µM | 99 | FC(F)(F)Oc1cccc(-c2cnc3ccc(-c4ccncc4)nn23)c1 |
| binding, competition with immobilised ligand | 1 µM | 100 | O=C(c1ccc(Nc2nccc(-c3cc4ccccc4s3)n2)cc1)N1CCC(N2CCCC2)CC1 |
| binding, competition with immobilised ligand | 1 µM | 89 | CCN1CCN(Cc2ccc(C(=O)Nc3ccc(C)c(Oc4ccc5c(c4)CC(=O)N5)c3)cc2C(F)(F)F)CC1 |
| binding, competition with immobilised ligand | 1 µM | 100 | c1ccc(N2CCN(Cc3nc4ccccc4[nH]3)CC2)nc1 |
| binding | 1 µM | 100 | N[C@H]1CCN(c2nccc(-c3cnn4ncccc34)n2)C1 |
| cell-free assay, competition with immobilised ligand | 0.1 µM | 86 | C[C@@H]1CN(c2cc(-c3n[nH]c4ccc(OC5(C)CC5)cc34)ncn2)C[C@H](C)O1 |
| binding | 1 µM | 100 | CN(C)c1ncc(F)c(-c2cnn3ncccc23)n1 |
| cell-free assay, competition with immobilised ligand | 1 µM | 79 | NS(=O)(=O)c1cc(NC(=O)C2(c3ccccc3Cl)CC2)ccc1Oc1cccc(Cl)c1 |
| binding, competition with immobilised ligand | 1 µM | 100 | O=C(c1ccc(Nc2ncc(Cl)c(-c3cc4ccccc4s3)n2)cc1)N1CCC(N2CCCC2)CC1 |
| cell-free assay, competition with immobilised ligand | 1 µM | 100 | CCc1ccccc1C(=O)Nc1n[nH]c2c(C)c(F)c(C3C(C#N)=C(C)N(C)C(C)=C3C#N)cc12 |
| binding | 1 µM | 91 | CN(C)c1nccc(-c2cnc3ncccn23)n1 |
